Results on seven compounds are retold here after ChEMBL document CHEMBL2311304, “Design, synthesis and in vitro and in vivo antitumor activities of novel bivalent β-carbolines” (Eur J Med Chem, 2013).

Structures are written as SMILES.

Broadly, the IC50 is the midpoint of a concentration-inhibition curve. Broadly, the LD50 is the dose at which mortality reaches 50%.

A short description of data set [1]: Antitumor activity in mouse Sarcoma 180 cells inoculated mouse assessed as tumor inhibition rate at one fifth of LD50 concentration once a day for consecutive 7 days by ip. Details: scale not given: the % may be the effect or the level left. The format is functional. Summed up:
(§1)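 Each tumour line was first grown in mice for 7 days, then harvested. Viable cells (2 × 10^6 per mouse) were injected s.c. into the armpit. Dosing began 24 h later: i.p., about one fifth of LD50, daily for 7 days, 10 female mice per group. […] Body weight was recorded every 3 days. Tumours were excised and weighed on day 21 to give inhibition rate.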

For data set [2], the system named is Mus musculus. Description: Neurotoxicity in C57BL/6 mouse at 1 to 500 mg/kg, ip for 14 days. Particulars: in vivo, 336 h. It counts as toxicity, organism-based. Details: dose 1-500 mg/kg, route intraperitoneal. Summed up: (§2)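 Healthy C57BL/6 mice (9–12 weeks, 18–22 g) were fasted overnight with free access to water. Each received a single i.p. dose of 1.0–500 mg kg-1 in 0.5% CMC-Na, 10 mice per group (5 male, 5 female). Mice were watched continuously for 2 h, intermittently to 24 h, then occasionally to 14 days for tremor, twitch, jumping and supination. At day 14 they were killed and heart, liver and kidneys were examined macroscopically.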

Data set [3] relates to Mus musculus. Description: Toxicity in C57BL/6 mouse assessed as maximum weight loss at 7.5 mg/kg, ip. Particulars: in vivo. It counts as organism-based. Details: dose 7.5 mg/kg, route intraperitoneal.
Data set [4] can be described thus: Antitumor activity in mouse Lewis lung cancer cells inoculated mouse assessed as tumor inhibition rate at one fifth of LD50 concentration once a day for consecutive 7 days by ip. Details: scale not given: the % may be the effect or the level left. The format is functional, Cancer cell lines. Summed up:
as §1

Another data set concerns SK-OV-3. Description: Cytotoxicity against human ovary adenocarcinoma SKOV3 cells assessed as reduction in optical density by MTT assay. It counts as functional, cell-based. Particulars: SK-OV-3, Female gonad. Summed up: (§3)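 Cells were cultured in RPMI-1640 with 10% (v/v) fetal calf serum, 100 µg ml-1 penicillin and 100 µg ml-1 streptomycin at 37 °C in humidified 5% CO2. Compounds were dissolved in DMSO, with final DMSO at 2% (v/v) or lower. MTT staining was used, with three replicate wells per point. IC50 is the concentration giving a 50% drop in optical density versus untreated cells.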
A general note: Formazan colour is commonly taken as a measure of viable cells.

For a further data set, the system named is BGC-823. Put plainly: Cytotoxicity against human gastric carcinoma BGC823 cells assessed as reduction in optical density by MTT assay. It counts as functional, cell-based. Summed up:
as §3

For a further data set, the system named is 769-P. Description: Cytotoxicity against human renal carcinoma 769-P cells assessed as reduction in optical density by MTT assay. It counts as functional, cell-based. Summed up: as §3
The next data set concerns KB. Description: Cytotoxicity against human epidermoid carcinoma of the nasopharynx KB cells assessed as reduction in optical density by MTT assay. The format is functional, cell-based. Summed up: as §3
Another data set has as its system A-375. Put plainly: Cytotoxicity against human malignant melanoma A375 cells assessed as reduction in optical density by MTT assay. It counts as functional, cell-based. Summed up:
as §3

In data set [5] the test system is Mus musculus. Put plainly: Toxicity in C57BL/6 mouse assessed as liver damage at 1 to 500 mg/kg, ip for 14 days. It counts as organism-based. The arrangement: dose 1-500 mg/kg, route intraperitoneal. Particulars: in vivo, 336 h. Summed up: as §2
The test system of data set [6] is Mus musculus. Description: Toxicity in C57BL/6 mouse assessed as heart damage at 1 to 500 mg/kg, ip for 14 days. Conditions: in vivo, 336 h. It counts as organism-based. Details: dose 1-500 mg/kg, route intraperitoneal. Summed up: as §2
In the next data set the test system is B16. Description: Antitumor activity in mouse B16 melanoma cell lines cells inoculated mouse assessed as tumor inhibition rate at one fifth of LD50 concentration once a day for consecutive 7 days by ip. The format is functional. The arrangement: scale not given: the % may be the effect or the level left. Summed up: as §1
Another data set relates to CT26. Put plainly: Antitumor activity in mouse CT26 colon cancer cells inoculated mouse assessed as tumor inhibition rate at one fifth of LD50 concentration once a day for consecutive 7 days by ip. The format is functional. The arrangement: scale not given: the % may be the effect or the level left. Summed up:
as §1

Data set [7] deals with Mus musculus. Description: Toxicity in C57BL/6 mouse assessed as maximum weight loss at 30 mg/kg, ip. Particulars: in vivo. The arrangement: dose 30 mg/kg, route intraperitoneal. The format is organism-based. Summed up:
(§4)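 Tumor-bearing mice, 10 females per group, were inoculated s.c. in the armpit with 2 × 10^6 viable tumor cells. Compound was given i.p. once daily for 7 consecutive days, starting 24 h after inoculation. […] Body weight was recorded every 3 days until sacrifice on day 21.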

Data set [8] relates to Mus musculus. Description: Toxicity in C57BL/6 mouse assessed as kidney damage at 1 to 500 mg/kg, ip for 14 days. Particulars: in vivo, 336 h. The format is organism-based. The arrangement: dose 1-500 mg/kg, route intraperitoneal. Summed up:
as §2

The test system of another data set is H22. Put plainly: Antitumor activity in mouse H22 liver cancer cells inoculated mouse assessed as tumor inhibition rate at one fifth of LD50 concentration once a day for consecutive 7 days by ip. The format is functional. The arrangement: scale not given: the % may be the effect or the level left. Summed up: as §1
Data set [9] in a line: Acute toxicity in ip treated C57BL/6 mouse for 14 days. The format is organism-based. Particulars: in vivo. Summed up:
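C57BL/6 mice (9–12 weeks, 18–22 g) were fasted overnight with free water. They received single i.p. doses of 1.0–500 mg kg-1 in 0.5% CMC-Na, 10 mice per group (5 male, 5 female). Mice were watched continuously for 2 h, then intermittently to 24 h, then occasionally to 14 days. Heart, liver and kidneys were checked macroscopically. LD50 was derived graphically.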

Data set [10] has as its system Mus musculus. Description: Toxicity in C57BL/6 mouse assessed as maximum weight loss at 10 mg/kg, ip. It counts as organism-based. Details: dose 10 mg/kg, route intraperitoneal. Conditions: in vivo.
The test system of data set [11] is Mus musculus. Description: Toxicity in C57BL/6 mouse assessed as maximum weight loss at 50 mg/kg, ip. The format is organism-based. Conditions: in vivo. Details: dose 50 mg/kg, route intraperitoneal.
Data set [12] relates to Mus musculus. Put plainly: Toxicity in C57BL/6 mouse assessed as maximum weight loss at 40 mg/kg, ip. The format is organism-based. The arrangement: dose 40 mg/kg, route intraperitoneal. Particulars: in vivo. Summed up:
as §4

As for `COc1ccc2c(c1)[nH]c1c(C)nccc12` [HARMINE], the Activity is reported as 15.3% in [1], “Toxic” in the data set on Mus musculus [2], 8.5% in the data set on Mus musculus [3] and 34.1% in data set [4]. The concentration for half-maximal inhibition (IC50) in the data set on SK-OV-3 is 74.6 µM; in the data set with BGC-823, 63.2 µM; in the data set on 769-P, 48.9 µM; in the data set on KB it was 57.8 µM; in the data set on A-375, 72.5 µM.
On to `c1ccc2c(c1)c1ccncc1n2CCCCCn1c2ccccc2c2ccncc21`, for which the Activity is recorded as 43.8% in data set [1]; “Non-toxic” with Mus musculus [2]; “Non-toxic” in the data set on Mus musculus [5]; 42.5% in data set [4]; “Non-toxic” with Mus musculus [6]; 26.1% with B16. Moreover, the Activity in the data set with CT26 was 48.6%; in the data set with Mus musculus [7], 10%; in the data set on Mus musculus [8], “Non-toxic”; in the data set with H22 it was 40.4%. Moreover, the 50% inhibitory concentration (IC50) in the data set on SK-OV-3 was over 200 µM; in the data set on BGC-823, 23.5 µM; in the data set on 769-P, 15.3 µM; with KB, over 200 µM; in the data set with A-375 it was 10.2 µM.
`CCOC(=O)c1cc2c(cn1)[nH]c1ccccc12`: the Activity in [1] is recorded as 35.2%; with Mus musculus [2], “Non-toxic”; in the data set on Mus musculus [10], 11.8%. For the same compound, the IC50 in the data set with SK-OV-3 is 92.6 µM; in the data set on BGC-823 it was over 200 µM; with 769-P, 175 µM; in the data set with KB it was over 200 µM; in the data set with A-375, over 200 µM. In addition, the LD50 at 336 h in [9] was 32.6 mg/kg.
With `c1cncc(-c2nccc3c4ccccc4n(CCCCCCn4c5ccccc5c5ccnc(-c6cccnc6)c54)c23)c1`, the Activity in data set [1] is 40.5%; in the data set on Mus musculus [2], “Non-toxic”; in the data set with Mus musculus [5], “Non-toxic”; in [4], 43.2%; in the data set with Mus musculus [6] it was “Non-toxic”; with B16, 24.3%. The Activity is 11.9% with Mus musculus [11], 50.6% in the data set with CT26, “Non-toxic” in the data set with Mus musculus [8] and 35% in the data set with H22. Further, the concentration for half-maximal inhibition (IC50) was 14.9 µM in the data set on SK-OV-3; 14.1 µM in the data set with BGC-823; over 200 µM with 769-P; 13.3 µM in the data set with KB; 5.3 µM in the data set with A-375.
As to `O=P1(N(CCCl)CCCl)NCCCO1` (stereo unspecified) [CYCLOPHOSPHAMIDE ANHYDROUS], the Activity in data set [1] was determined as 85.6%; in data set [4] it was 97.8%; in the data set on B16, 86.5%; in the data set on Mus musculus [11], 7.7%; in the data set on CT26, 97.2%; in the data set with H22 it was 83.8%.
For the compound `c1ccc2c(c1)c1ccncc1n2CCCCCCn1c2ccccc2c2ccncc21`, the Activity result in the data set with Mus musculus [2] is reported as “Non-toxic”; in the data set with Mus musculus [5], “Non-toxic”; in data set [4], 37.7%; in the data set with Mus musculus [6], “Non-toxic”; with B16, 24.8%; in the data set with Mus musculus [12] it was 15%. Also, the Activity in the data set with CT26 is listed as 32.4%; with Mus musculus [8], “Non-toxic”; in the data set with H22 it was 31.2%. Further, the IC50 in the data set with SK-OV-3 stood at 38.9 µM; in the data set on BGC-823, 13.8 µM; with 769-P, 12.8 µM; in the data set with KB, 13.9 µM; in the data set on A-375, 10.8 µM. The compound further came in with an LD50 at 336 h in data set [9] of 200 mg/kg.
Take `COc1ccc2c3ccnc(C)c3n(CCCCn3c4cc(OC)ccc4c4ccnc(C)c43)c2c1`: the Activity entry in the data set on Mus musculus [2] is given as “Non-toxic”; in the data set with Mus musculus [5], “Non-toxic”; in [4] it was 38.1%; in the data set on Mus musculus [6], “Non-toxic”; in the data set on Mus musculus [10], 7.7%; in the data set with CT26 it was 45.5%. Besides, the Activity entry in the data set on Mus musculus [8] is given as “Non-toxic”. Further, the IC50 in the data set with SK-OV-3 was 7.1 µM; in the data set on BGC-823, 75.7 µM; in the data set on 769-P, 65.6 µM; in the data set on KB, 2.8 µM; in the data set with A-375, 6.2 µM.
